Laboratory results published in ChEMBL document CHEMBL4396920, “DL5050, a Selective Agonist for the Human Constitutive Androstane Receptor” (ACS Med Chem Lett, 2019).

How the values were obtained:
[1] = target: T1, Nuclear receptor subfamily 1 group I member 3 (Homo sapiens, UniProt Q14994); assay: Agonist activity at human CAR transfected in human HepG2 cells cotransfected with CYP2B6 incubated for 23 hrs by luciferase reported gene assay; type: cell-based
T1 sequence (Q14994 whole entry): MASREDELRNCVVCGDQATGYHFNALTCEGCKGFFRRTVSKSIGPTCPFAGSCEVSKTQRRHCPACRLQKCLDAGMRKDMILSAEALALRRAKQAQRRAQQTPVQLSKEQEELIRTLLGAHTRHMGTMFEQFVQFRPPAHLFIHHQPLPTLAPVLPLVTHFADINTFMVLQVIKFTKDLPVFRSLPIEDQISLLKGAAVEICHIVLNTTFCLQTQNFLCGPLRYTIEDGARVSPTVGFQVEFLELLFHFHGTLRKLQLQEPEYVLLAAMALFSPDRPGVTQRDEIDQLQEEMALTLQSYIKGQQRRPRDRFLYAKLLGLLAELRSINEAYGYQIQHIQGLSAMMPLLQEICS
How it was run: (§1)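 qHTS luciferase reporter assay in a double-stable HepG2-CYP2B6-hCAR line. EC50 and Emax (fold luciferase signal over vehicle/basal) derived by nonlinear regression; Emax/EC50 ratio computed from these. Mean ± SEM of at least three independent experiments in quadruplicate.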

[2] = target: T2, Nuclear receptor subfamily 1 group I member 2 (Homo sapiens, UniProt O75469); assay: Agonist activity at human PXR transfected in human HepG2 cells cotransfected with CYP3A4 incubated for 23 hrs by luciferase reporter gene assay; type: cell-based
T2 sequence (O75469 whole entry): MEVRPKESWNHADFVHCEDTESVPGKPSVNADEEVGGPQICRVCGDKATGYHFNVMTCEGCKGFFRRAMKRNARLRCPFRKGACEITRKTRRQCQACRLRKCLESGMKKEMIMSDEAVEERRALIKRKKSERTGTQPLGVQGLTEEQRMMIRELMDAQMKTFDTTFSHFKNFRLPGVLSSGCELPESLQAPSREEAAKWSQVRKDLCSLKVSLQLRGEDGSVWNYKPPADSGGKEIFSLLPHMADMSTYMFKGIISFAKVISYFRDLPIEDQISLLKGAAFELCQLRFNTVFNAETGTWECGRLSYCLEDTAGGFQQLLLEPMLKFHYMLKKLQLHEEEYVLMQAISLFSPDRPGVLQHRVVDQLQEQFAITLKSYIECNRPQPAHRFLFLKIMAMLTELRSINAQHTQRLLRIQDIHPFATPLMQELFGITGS

[3] = target: T1, Nuclear receptor subfamily 1 group I member 3; assay: Ratio of Emax to EC50 for agonist activity at human CAR transfected in human HepG2 cells cotransfected with CYP2B6 by luciferase reporter gene assay; type: cell-based; how it was run: as §1
HepG2 [4] = assay: Cytotoxicity against human HepG2 cells harbouring CYP2B6-hCAR gene assessed as cell viability at 92 uM incubated for 24 hrs by cell titer-Glo cell viability assay; type: ADME, cell-based; conditions: hepg2, 24 h
[5] = target: T1, Nuclear receptor subfamily 1 group I member 3; assay: Agonist activity at human CAR in human primary hepatocytes assessed as slight increase in CYP2B6 level at 0.5 to 5 uM incubated for 72 hrs by Western blot analysis; type: cell-based
How it was run: (§2)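 Hepatocytes from liver donor #151, given the same treatments as the mRNA study. CYP2B6 and CYP3A4 protein detected by immunoblotting; representative blots.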

[6] = target: T1, Nuclear receptor subfamily 1 group I member 3; assay: Agonist activity at human CAR in human primary hepatocytes assessed as increase in CYP2B6 gene expression incubated for 24 hrs by RT-PCR analysis; type: cell-based
How it was run: (§3)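 Hepatocytes from human liver donor HL-#151, treated with test compound at 0.5, 1 and 5 μM or vehicle; CITCO (0.5–5 μM), PB (1 mM) and RIF (10 μM) as references. CYP2B6 and CYP3A4 mRNA measured by RT-PCR and normalized to vehicle control. Mean ± SD of three independent experiments.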

[7] = target: T2, Nuclear receptor subfamily 1 group I member 2; assay: Agonist activity at human PXR in human primary hepatocytes assessed as slight increase in CYP3A4 gene expression at 0.5 to 5 uM incubated for 24 hrs by RT-PCR analysis; type: cell-based; how it was run: as §3
[8] = target: T2, Nuclear receptor subfamily 1 group I member 2; assay: Ratio of Emax to EC50 for agonist activity at human PXR transfected in human HepG2 cells cotransfected with CYP3A4 by luciferase reporter gene assay; type: cell-based
HepG2 [9] = assay: Cytotoxicity against human HepG2 cells harbouring CYP2B6-hCAR gene assessed as reduction in cell viability at >10 uM incubated for 24 hrs by cell titer-Glo cell viability assay; type: ADME, cell-based; conditions: hepg2, 24 h
[10] = target: T2, Nuclear receptor subfamily 1 group I member 2; assay: Agonist activity at human PXR in human primary hepatocytes assessed as slight increase in CYP3A4 level at 0.5 to 5 uM incubated for 72 hrs by Western blot analysis; type: cell-based; how it was run: as §2
[11] = target: T1, Nuclear receptor subfamily 1 group I member 3; assay: Agonist activity at human CAR in human primary hepatocytes assessed as increase in CYP2B6 level incubated for 72 hrs by Western blot analysis; type: cell-based; how it was run: as §2
[12] = target: T1, Nuclear receptor subfamily 1 group I member 3; assay: Agonist activity at human CAR in human primary hepatocytes assessed as increase in CYP2B6 gene expression at 0.5 to 5 uM incubated for 24 hrs by RT-PCR analysis; type: cell-based; how it was run: as §3
[13] = target: T2, Nuclear receptor subfamily 1 group I member 2; assay: Agonist activity at human PXR in human primary hepatocytes assessed as increase in CYP3A4 gene expression at 1 mM incubated for 24 hrs by RT-PCR analysis; type: cell-based; conditions: 1000 µM
How it was run: (§4)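 Human primary hepatocytes from liver donor HL-#151 were treated with compound at 0.5, 1 or 5 μM, phenobarbital (1 mM), rifampicin (10 μM) or vehicle. CYP2B6 and CYP3A4 mRNA was measured by RT-PCR and normalized against vehicle control. Results are mean ± SD of three independent experiments.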

[14] = target: T1, Nuclear receptor subfamily 1 group I member 3; assay: Agonist activity at human CAR in human primary hepatocytes assessed as increase in CYP2B6 gene expression at 1 mM incubated for 24 hrs by RT-PCR analysis; type: cell-based; conditions: 1000 µM; how it was run: as §4

| SMILES | EC50 ([1]; read-out: EC50) [nM] | Ratio [3] | Activity (HepG2 [9]) | further results |
| --- | --- | --- | --- | --- |
| Clc1ccc(-c2nc3occn3c2/C=N/OCc2ccc(Cl)c(Cl)c2)cc1 | 410 | 10 | – | EC50 [2]: 1300 nM; Activity (HepG2 [4]): Non-Toxic; Activity [5]: Active; Activity [6]: Dose-dependent effect; Activity [7]: Active; Ratio [8]: 1.3 |
| Clc1ccc(CO/N=C/c2c(-c3cccc4ccccc34)nc3sccn23)cc1Cl | 940 | 2.3 | Toxic | – |
| Clc1ccc(CO/N=C/c2c(-c3ccc4ccccc4c3)nc3occn23)c(Cl)c1 | 1500 | 2.3 | Toxic | – |
| FC(F)(F)c1ccc(CO/N=C/c2c(-c3ccc4ccccc4c3)nc3occn23)cc1 | 470 | 6 | – | EC50 [2]: 2000 nM; Activity (HepG2 [4]): Non-Toxic; Ratio [8]: 0.85 |
| CC(C)(C)c1ccc(-c2nc3sccn3c2/C=N/OCc2ccc(Cl)c(Cl)c2)cc1 | 2400 | 0.83 | Toxic | – |
| Clc1ccccc1CO/N=C/c1c(-c2ccc3ccccc3c2)nc2occn12 | 1100 | 3.5 | Toxic | – |
| FC(F)(F)c1ccc(-c2nc3sccn3c2/C=N/OCc2ccc(Cl)c(Cl)c2)cc1 | 880 | 2.6 | Toxic | – |
| Cc1ccc(-c2nc3sccn3c2/C=N/OCc2ccc(Cl)c(Cl)c2)cc1 | 490 | 5.5 | Toxic | – |
| Clc1ccc(CO/N=C/c2c(-c3ccc(C4CCCCC4)cc3)nc3sccn23)cc1Cl | > 100000 | < 0.03 | Toxic | – |
| Clc1ccc(CO/N=C/c2c(-c3ccc4ccccc4c3)nc3sccn23)cc1Cl | 380 | 6.1 | Toxic | – |
| CC1(C)CCC(C)(C)c2cc(-c3nc4sccn4c3/C=N/OCc3ccc(Cl)c(Cl)c3)ccc21 | – | – | Toxic | EC50 ([1]; hepg2): Not Active; EC50 [2]: 3600 nM; Ratio [8]: 0.64 |
| Clc1ccc(CO/N=C/c2c(-c3ccc4ccccc4c3)nc3occn23)cc1 | 990 | 4.2 | Toxic | – |
| Clc1ccc(CO/N=C/c2c(-c3ccccc3)nc3sccn23)cc1Cl | 580 | 4 | Toxic | – |
| COc1ccc(-c2nc3sccn3c2/C=N/OCc2ccc(Cl)c(Cl)c2)cc1 | 490 | 4.9 | Toxic | – |
| Clc1ccc(CO/N=C/c2c(-c3ccc4ccccc4c3)nc3occn23)cc1Cl | 370 | 10 | – | EC50 [2]: 5900 nM; Activity [10]: Active; Activity [11]: Dose-dependent effect; Activity (HepG2 [4]): Non-Toxic; Activity [6]: Dose-dependent effect; Activity [7]: Active; Ratio [8]: 0.37 |
| Clc1cccc(-c2nc3sccn3c2/C=N/OCc2ccc(Cl)c(Cl)c2)c1 | 1100 | 2.1 | Toxic | – |
| CC(C)c1ccc(-c2nc3sccn3c2/C=N/OCc2ccc(Cl)c(Cl)c2)cc1 | 590 | 5.1 | Toxic | – |
| Fc1c(F)c(F)c(CO/N=C/c2c(-c3ccc4ccccc4c3)nc3occn23)c(F)c1F | 1700 | 1.8 | Toxic | – |
| CC(C)(C)c1ccc(CO/N=C/c2c(-c3ccc4ccccc4c3)nc3occn23)cc1 | 7900 | 0.29 | Toxic | – |
| Clc1ccc(CO/N=C/c2c(-c3ccc(-c4ccccc4)cc3)nc3sccn23)cc1Cl | – | – | Toxic | EC50 ([1]; hepg2): Not Active; EC50 [2]: 57000 nM; Ratio [8]: 0.06 |
| Clc1ccc(CO/N=C/c2c(-c3ccc(Br)cc3)nc3sccn23)cc1Cl | 480 | 5 | Toxic | – |
| Fc1ccc(-c2nc3sccn3c2/C=N/OCc2ccc(Cl)c(Cl)c2)cc1 | 670 | 3.9 | Toxic | – |
| C(=N\OCc1ccccc1)/c1c(-c2ccc3ccccc3c2)nc2occn12 | 840 | 5.2 | – | EC50 [2]: 7300 nM; Activity (HepG2 [4]): Non-Toxic; Ratio [8]: 1 |
| COc1ccc(CO/N=C/c2c(-c3ccc4ccccc4c3)nc3occn23)cc1 | 4400 | 0.75 | Toxic | – |
| CCc1nc2sccn2c1/C=N/OCc1ccc(Cl)c(Cl)c1 | 2600 | 1.4 | Toxic | – |
| C(=N\OC1Cc2ccccc2C1)/c1c(-c2ccc3ccccc3c2)nc2occn12 | 980 | 3.8 | Toxic | – |
| N#Cc1ccc(-c2nc3sccn3c2/C=N/OCc2ccc(Cl)c(Cl)c2)cc1 | 3400 | 0.65 | Toxic | – |
| C(=N\OCc1ccc(Oc2ccccc2)cc1)/c1c(-c2ccc3ccccc3c2)nc2occn12 | – | – | Toxic | EC50 ([1]; hepg2): Not Active; EC50 [2]: 1100 nM; Ratio [8]: 1.6 |
| Clc1ccc(-c2nc3sccn3c2/C=N/OCc2ccc(Cl)c(Cl)c2)cc1 | – | – | Toxic | EC50 [2]: 990 nM; Activity [12]: Active |
| CCC1(c2ccccc2)C(=O)NC(=O)NC1=O [PHENOBARBITAL] | – | – | – | Activity [13]: Active; Activity [14]: Active |
